Test results: ChEMBL document CHEMBL1649383, “Mode of action of epoxyphomalins A and B and characterization of related metabolites from the marine-derived fungus Paraconiothyrium sp” (J Nat Prod, 2010)
Values after ≈ are worked out from the molar mass of the structure shown.

How the values were obtained:
[1] = Cytotoxicity against human BXF 1218L cells; assay type: functional, cell-based
How it was run: (§1)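 Monolayer cell survival and proliferation assay, run within a panel of 36 human tumor cell lines; IC50 determined per cell line.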

HT-29 [2] = assay: Cytotoxicity against human HT-29 cells; assay type: functional, cell-based; how it was run: as §1
[3] = Cytotoxicity against human MAXF 401NL cells; assay type: functional, cell-based
How it was run: (§2)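 Monolayer cell survival and proliferation assay run across a panel of 36 human tumour cell lines; IC50 values determined.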

MCF7 [4] = assay: Cytotoxicity against human MCF7 cells; assay type: functional, cell-based; how it was run: as §2
DU-145 [5] = assay: Cytotoxicity against human DU145 cells; assay type: functional, cell-based; how it was run: as §1
[6] = Cytotoxicity against human RXF 486L cells; assay type: functional, cell-based
How it was run: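 Monolayer cell survival and proliferation assay run across a panel of 36 human tumor cell lines, with IC50 determined from the resulting growth data.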

T-24 = assay: Cytotoxicity against human T24 cells at 0.001 ug/ml relative to control; assay type: functional
HCT-116 [7] = assay: Cytotoxicity against human HCT116 cells at 0.001 ug/ml relative to control; assay type: functional
HT-29 [8] = assay: Cytotoxicity against human HT-29 cells at 0.001 ug/ml relative to control; assay type: functional
[9] = Cytotoxicity against human GXF251L cells at 0.001 ug/ml relative to control; assay type: functional
[10] = Cytotoxicity against human MAXF 401NL cells at 0.001 ug/ml relative to control; assay type: functional
MCF7 [11] = assay: Cytotoxicity against human MCF7 cells at 0.001 ug/ml relative to control; assay type: functional
[12] = Cytotoxicity against human MEXF 276L cells at 0.001 ug/ml relative to control; assay type: functional, MEXF276L
OVCAR-3 [13] = assay: Cytotoxicity against human OVCAR3 cells at 0.001 ug/ml relative to control; assay type: functional
[14] = Cytotoxicity against human PAXF 1657L cells at 0.001 ug/ml relative to control; assay type: functional
PANC-1 [15] = assay: Cytotoxicity against human PANC1 cells at 0.001 ug/ml relative to control; assay type: functional
[16] = Cytotoxicity against human UXF 1138L cells at 0.001 ug/ml relative to control; assay type: functional
[17] = Cytotoxicity against human LXFA 629L cells at 0.01 ug/ml relative to control; assay type: functional
NCI-H460 = assay: Cytotoxicity against human H460 cells at 0.01 ug/ml relative to control; assay type: functional
MCF7 [18] = assay: Cytotoxicity against human MCF7 cells at 0.01 ug/ml relative to control; assay type: functional
[19] = Cytotoxicity against human MEXF 394NL cells at 0.01 ug/ml relative to control; assay type: functional
[20] = Cytotoxicity against human MEXF 462NL cells at 0.01 ug/ml relative to control; assay type: functional
[21] = Cytotoxicity against human OVXF 1619L cells at 0.01 ug/ml relative to control; assay type: functional
[22] = Cytotoxicity against human OVXF 899L cells at 0.01 ug/ml relative to control; assay type: functional
OVCAR-3 [23] = assay: Cytotoxicity against human OVCAR3 cells at 0.01 ug/ml relative to control; assay type: functional
CWR22R = assay: Cytotoxicity against human 22Rv1 cells at 0.01 ug/ml relative to control; assay type: functional
DU-145 [24] = assay: Cytotoxicity against human DU145 cells at 0.01 ug/ml relative to control; assay type: functional
LNCaP [25] = assay: Cytotoxicity against human LNCAP cells at 0.01 ug/ml relative to control; assay type: functional
[26] = Cytotoxicity against human RXF 1781L cells at 0.01 ug/ml relative to control; assay type: functional
[27] = Cytotoxicity against human LXFL 1121L cells at 0.1 ug/ml relative to control; assay type: functional
[28] = Cytotoxicity against human MEXF 394NL cells at 0.1 ug/ml relative to control; assay type: functional
[29] = Cytotoxicity against human OVXF 899L cells at 0.1 ug/ml relative to control; assay type: functional
PANC-1 [30] = assay: Cytotoxicity against human PANC1 cells at 0.1 ug/ml relative to control; assay type: functional
[31] = Cytotoxicity against human PC3M cells at 0.1 ug/ml relative to control; assay type: functional, PC-3M
[32] = Cytotoxicity against human PXF 1752L cells at 0.1 ug/ml relative to control; assay type: functional
HT-29 [33] = assay: Cytotoxicity against human HT-29 cells at 1 ug/ml relative to control; assay type: functional
[34] = Cytotoxicity against human LXFA 289L cells at 1 ug/ml relative to control; assay type: functional
[35] = Cytotoxicity against human LXFA 526L cells at 1 ug/ml relative to control; assay type: functional
MCF7 [36] = assay: Cytotoxicity against human MCF7 cells at 1 ug/ml relative to control; assay type: functional
[37] = Cytotoxicity against human OVXF 899L cells at 1 ug/ml relative to control; assay type: functional
[38] = Cytotoxicity against human PXF 1752L cells at 1 ug/ml relative to control; assay type: functional
[39] = Cytotoxicity against human RXF 1781L cells at 1 ug/ml relative to control; assay type: functional
[40] = Cytotoxicity against human RXF 393NL cells at 1 ug/ml relative to control; assay type: functional
[41] = Cytotoxicity against human UXF 1138L cells at 1 ug/ml relative to control; assay type: functional
HCT-116 [42] = assay: Cytotoxicity against human HCT116 cells at 10 ug/ml relative to control; assay type: functional
[43] = Cytotoxicity against human MAXF 401NL cells at 10 ug/ml relative to control; assay type: functional
[44] = Cytotoxicity against human MEXF 276L cells at 10 ug/ml relative to control; assay type: functional, MEXF276L
OVCAR-3 [45] = assay: Cytotoxicity against human OVCAR3 cells at 10 ug/ml relative to control; assay type: functional
LNCaP [46] = assay: Cytotoxicity against human LNCAP cells at 10 ug/ml relative to control; assay type: functional
[47] = Cytotoxicity against human UXF 1138L cells at 10 ug/ml relative to control; assay type: functional

C=C1[C@@H](O)[C@H]2O[C@@]2(C[C@H]2C(C)=CC[C@H]3C(C)(C)CCC[C@]23C)[C@@H](O)[C@H]1O [EPOXYPHOLAMIN D]
IC50 [1]: 1.43 µM | IC70 [1]: 0.969 µg/mL (≈ 2.67 µM) | IC90 [1]: > 10 µg/mL | IC50 (HT-29 [2]): 10.8 µM | IC70 (HT-29 [2]): 5.73 µg/mL (≈ 15.8 µM) | IC90 (HT-29 [2]): 8.41 µg/mL (≈ 23.2 µM) | IC50 [3]: 2.57 µM | IC70 [3]: 3.16 µg/mL (≈ 8.72 µM) | IC90 [3]: 11.4 µg/mL (≈ 31.3 µM) | IC50 (MCF7 [4]): 5.32 µM | IC70 (MCF7 [4]): 4.01 µg/mL (≈ 11.1 µM) | IC90 (MCF7 [4]): 8.33 µg/mL (≈ 23 µM) | IC50 (DU-145 [5]): 8.99 µM | IC70 (DU-145 [5]): 5.88 µg/mL (≈ 16.2 µM) | IC90 (DU-145 [5]): 10.6 µg/mL (≈ 29.3 µM) | IC50 [6]: 7.67 µM | IC70 [6]: 5.27 µg/mL (≈ 14.5 µM) | IC90 [6]: 10 µg/mL (≈ 27.6 µM) | Activity (T-24): 100% | Activity (HCT-116 [7]): 88% | Activity (HT-29 [8]): 97% | Activity [9]: 105% | Activity [10]: 106% | Activity (MCF7 [11]): 91% | Activity [12]: 98% | Activity (OVCAR-3 [13]): 100% | Activity [14]: 100% | Activity (PANC-1 [15]): 90% | Activity [16]: 96% | Activity [17]: 87% | Activity (NCI-H460): 98% | Activity (MCF7 [18]): 102% | Activity [19]: 85% | Activity [20]: 122% | Activity [21]: 106% | Activity [22]: 104% | Activity (OVCAR-3 [23]): 98% | Activity (CWR22R): 81% | Activity (DU-145 [24]): 76% | Activity (LNCaP [25]): 111% | Activity [26]: 95% | Activity [27]: 146% | Activity [28]: 99% | Activity [29]: 97% | Activity (PANC-1 [30]): 97% | Activity [31]: 73% | Activity [32]: 95% | Activity (HT-29 [33]): 121% | Activity [34]: 102% | Activity [35]: 119% | Activity (MCF7 [36]): 68% | Activity [37]: 84% | Activity [38]: 46% | Activity [39]: 100% | Activity [40]: 118% | Activity [41]: 72% | Activity (HCT-116 [42]): 4% | Activity [43]: 12% | Activity [44]: 20% | Activity (OVCAR-3 [45]): 13% | Activity (LNCaP [46]): 27% | Activity [47]: 9%
